Screening data (PubChem BioAssay)
Shown are actives, neighbours in structure and some others; about 2.8% of the full set was active somewhere.
PAFAH1B2 inh: inhibitors of human PAFAH1B2; P68402; recombinant PAFAH1B2, FP-rhodamine activity probe, fluorescence polarization; inhibition, % at 3.39 µM; 340,000 tested, 1.2% active;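 active = inhibition above the mean of all tested compounds plus 3 SD, cut at about 24% in these data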;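 note: 0% = enzyme with DMSO and 100% = wells lacking PAFAH1B2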
Target sequence (P68402 whole entry, looked up): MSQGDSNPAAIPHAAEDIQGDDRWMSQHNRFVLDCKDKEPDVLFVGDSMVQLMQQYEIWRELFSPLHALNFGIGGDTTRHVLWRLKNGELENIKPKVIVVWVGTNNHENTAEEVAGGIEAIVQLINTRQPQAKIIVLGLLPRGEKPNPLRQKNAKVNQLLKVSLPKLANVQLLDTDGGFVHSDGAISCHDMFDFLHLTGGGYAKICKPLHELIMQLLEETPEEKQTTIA
pPAFAH inh: inhibitors of human plasma PAF acetylhydrolase (pPAFAH); inhibition, % at 3.39 µM; AID 463082; Q13093; 330,000 tested, 1.5% active; recombinant pPAFAH, FP-rhodamine probe fluorescence polarization;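 active = inhibition above the mean inhibition across the screen plus 3 SD, cut at about 25% in these data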;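 note: inhibitors block binding of the rhodamine activity-based probe so polarization drops; 0% = enzyme with DMSO and 100% = wells lacking pPAFAH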
PAFAH2 inh: inhibitors of human PAFAH2 | Q99487 | recombinant PAFAH2, FP-rhodamine activity probe, fluorescence polarization | inhibition, % at 3.39 µM | 340,000 tested, 0.99% active;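 active = inhibition above the mean over all tested compounds plus 3 SD, cut at about 30% in these data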;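 note: inhibitors block probe labeling of enzyme so polarization drops; 0% = enzyme with DMSO and 100% = wells lacking PAFAH2 protein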
PAFAH1B3 FP inh: blocks human PAF acetylhydrolase 1B catalytic subunit 3; Q15102; recombinant PAFAH1B3, FP-rhodamine probe, fluorescence polarization; inhibition, % at 3.39 µM; 340,000 tested, 0.28% active; AID 492972;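 active = inhibition above the screen-wide average of all tested compounds plus 3 SD, cut at about 25% in these data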;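 note: 0% = enzyme with DMSO only and 100% = wells lacking PAFAH1B3 protein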
ABHD4 inh: inhibits mouse alpha/beta hydrolase domain 4. purified mABHD4, FP-Rh probe fluorescence polarization. inhibition, % at 8.92 µM. 370,000 tested, 0.54% active;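 active = inhibition exceeding the mean over every tested compound plus 3 SD, cut at about 30% in these data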;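 note: 0% = plate median of compound wells and 100% = S159A mutant with DMSO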
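Assay system: wild-type mouse ABHD4 protein; compound: single nominal dose of 8.92 µM, 0.89% DMSO final; schedule: 45 min + 60 min at 25 °C; measured by: FP readout, ex 525 nm / em 598 nm; evaluation: % inhibition of FP-Rh probe binding versus controls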
HTRA1 inh: blocks human HTRA1 serine peptidase. 340,000 tested, 0.5% active. AID 504803. Q92743. inhibition, % at 5.96 µM. recombinant HTRA1, FP-rhodamine activity-based probe, fluorescence polarization; in the data active = inhibition above about 36%;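 note: 0% = enzyme with DMSO and 100% = wells lacking enzyme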
Target sequence (Q92743 whole entry, looked up): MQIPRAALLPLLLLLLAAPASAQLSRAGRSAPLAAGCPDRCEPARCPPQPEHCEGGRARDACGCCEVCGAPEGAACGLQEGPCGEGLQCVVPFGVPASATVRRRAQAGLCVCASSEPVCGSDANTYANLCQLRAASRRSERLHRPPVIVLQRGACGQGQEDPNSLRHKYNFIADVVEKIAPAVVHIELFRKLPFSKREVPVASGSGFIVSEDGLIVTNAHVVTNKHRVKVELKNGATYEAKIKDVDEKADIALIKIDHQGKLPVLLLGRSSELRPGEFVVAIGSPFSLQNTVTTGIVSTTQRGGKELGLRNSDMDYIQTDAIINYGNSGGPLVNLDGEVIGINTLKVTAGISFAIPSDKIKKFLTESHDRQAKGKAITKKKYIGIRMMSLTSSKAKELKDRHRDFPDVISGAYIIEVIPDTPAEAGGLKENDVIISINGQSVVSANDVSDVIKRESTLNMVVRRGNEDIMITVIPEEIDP
* = called active by the depositor; nt = no result given.

SMILES | PAFAH1B2 inh | pPAFAH inh | PAFAH2 inh | PAFAH1B3 FP inh | ABHD4 inh | HTRA1 inh
Cc1noc(C)c1C(c1ccccc1)c1ccccc1 | 28.9* | 2.1 | -3.0 | 0.9 | nt | -6.8
O=C(CSc1nnc(-c2cccs2)n1Cc1ccco1)Nc1ccc(Oc2ccccc2)cc1 | nt | nt | nt | nt | -33.4 | nt
COc1cc(/C=C2\SC(=S)N(CC(=O)O)C2=O)ccc1OS(=O)(=O)c1ccc(C)cc1 | 34.9* | -2.5 | 8.4 | 21.2 | 15.2 | -34.5
O=C(OCCOc1cccc(Cl)c1)c1cc(S(=O)(=O)N2CCOCC2)ccc1F | 2.1 | 31.0* | 5.4 | 9.8 | -5.4 | -17.1
COC(=O)C1=CN(c2ccc(OC)cc2)C=C(C(=O)OC)C1c1ccc(C)c([N+](=O)[O-])c1 | -0.9 | -0.3 | -3.4 | 7.0 | -2.0 | 4.9
Clc1ccc(CN2CCN(N=Cc3cccc(OCc4ccccc4)c3)CC2)cc1 | nt | nt | nt | nt | -4.3 | nt
CC(=O)Nc1ccc(C(=O)OCc2ccc(Br)cc2)cc1 | 26.5* | 0.3 | 34.1* | 0.6 | -23.4 | -24.7
COc1ccc(C2=Nc3cccc4cccc(c34)N2)cc1 | 13.8 | -1.1 | 2.2 | 15.8 | 5.4 | 4.7
S=c1[nH]nc(-c2ccco2)n1C1CCCCC1 | 26.1* | 3.5 | 3.7 | 10.2 | 3.4 | 3.4
CC(C)NCC#CCOc1ccc(Cl)cc1 | 29.5* | 5.6 | 7.5 | 1.5 | 10.6 | -1.1
CCOc1cc(CNc2ccc(N(C)C)cc2)cc(Br)c1OCC(=O)NC(C)(C)C | 5.5 | 34.3* | 9.9 | 7.0 | -0.6 | 0.1
CC(NC(=O)c1ccc([N+](=O)[O-])o1)C12CC3CC(CC(C3)C1)C2 (stereo not drawn) | 38.6* | 0.3 | 15.8 | 11.3 | -7.6 | -3.4
CC(=O)CC[C@@H]1CC[C@]2(CCCN(C(=O)c3ccccc3)C2)O1 | nt | nt | nt | nt | -0.4 | nt
O=C1N/C(=N\S(=O)(=O)Cc2ccccc2)S/C1=C/c1cc([N+](=O)[O-])ccc1O | 28.7* | 31.9* | 12.3 | 38.9* | 17.9 | 8.3
CCn1c2ccccc2c2cc(C=NNC(=O)c3ccoc3C)ccc21 | nt | nt | nt | nt | -24.6 | nt
Cc1occc1-c1nnc(SCC(=O)N2CCN(c3ncccn3)CC2)n1-c1ccccc1 | nt | nt | nt | nt | 0.6 | nt
O=C(O)c1ccccc1NS(=O)(=O)c1ccc(NN=Cc2ccccc2F)c([N+](=O)[O-])c1 | 15.4 | 51.1* | 7.0 | 8.3 | 25.8 | -25.1
Cc1ccc(S(=O)(=O)N2CCC(=O)N(C(CO)Cc3ccccc3)CC2)cc1 (stereo not drawn) | 24.4* | -0.3 | 1.1 | 4.3 | 0.5 | -1.1
Cc1ccccc1NC(=O)CSc1nnc(C)c(=O)[nH]1 | -2.0 | -4.6 | 10.5 | 6.9 | 5.7 | 7.1
CN(CCOC(=O)CC1C=CCC1)C1CN(Cc2cn(Cc3ccccc3Cl)nn2)S(=O)(=O)C1 (stereo not drawn) | nt | nt | nt | nt | -2.1 | nt
CN[C@H]1C[C@H]2c3[nH]c4c(-c5cccc(C)c5)cccc4c3CCN2C(=O)[C@H]1[C@H](C)O | nt | nt | nt | nt | 12.8 | nt
S=C(Nc1ccccc1)OCCN1CCCC12CCC(c1ccccc1)CC2 (stereo not drawn) | nt | nt | nt | nt | 1.9 | nt
COC(=O)C1CCCN(C(=O)C2CCN(S(=O)(=O)c3ccc([N+](=O)[O-])cc3)CC2)C1 (stereo not drawn) | nt | nt | nt | nt | 2.8 | nt
CCN(CC)c1ccc(/C=N/N(c2ccccc2)c2ccccc2)c(O)c1 | 0.4 | 9.7 | -1.6 | 2.2 | 5.2 | 23.0
O=C1C2C3C=CC(CO)(O3)C2C(=O)N1c1ccc(-c2ccccc2)cc1 (stereo not drawn) | nt | 27.8* | nt | nt | nt | nt
SMILES | PAFAH1B2 inh | pPAFAH inh | PAFAH2 inh | PAFAH1B3 FP inh | ABHD4 inh | HTRA1 inh
COCC(C)N=C1NN=C(c2cc(C)n(Cc3ccccc3Cl)c2C)CS1 (stereo not drawn) | 6.9 | 26.4* | 5.8 | 10.0 | 4.4 | 1.9
COc1ccc(/C=C2\Oc3cc(OC(=O)N4CCOCC4)ccc3C2=O)cc1 | 4.8 | 27.0* | 11.6 | 6.9 | 6.9 | 6.8
O=C1c2cccc(O)c2C(=O)c2c(O)cccc21 | nt | 14.2 | nt | nt | nt | nt
Nn1c(SCC(=O)Nc2ccc(Br)cn2)nnc1-c1n[nH]c2c1CCC2 | nt | nt | nt | nt | 2.5 | nt
N#Cc1c(-c2cccc(F)c2)cc(-c2ccccc2)nc1Br | -1.5 | 2.3 | -4.5 | 10.7 | -0.2 | -1.8
COCCCn1c(SCC(=O)Nc2sc3c(c2C#N)CCCC3)nnc1-c1ccncc1 | -0.2 | 25.7* | 11.3 | 2.8 | 2.2 | -5.4
COc1cc(OC)cc(C(=O)Nc2cccc3cccnc23)c1 | 1.2 | -0.6 | 0.9 | 6.5 | -6.5 | -19.6
O=S1(=O)c2ccccc2N=NN1Cc1cc(Cl)cc(Cl)c1 | nt | 33.4* | nt | nt | nt | nt
O=C(/C=C/c1cccc(Cl)c1)c1ccc([N+](=O)[O-])o1 | -5.4 | 13.4 | 11.1 | -0.7 | 8.0 | 42.9*
COc1ccc(NS(=O)(=O)c2cccc(C(=O)NCC(c3ccco3)N3CCCCC3)c2)cc1 (stereo not drawn) | 0.6 | 30.7* | 3.7 | 3.8 | -3.4 | -9.5
COc1ccccc1C(=O)OCC(=O)Nc1ccc(OC(F)F)cc1 | -2.1 | 28.5* | 47.6* | -5.7 | -1.7 | -4.4
O=C1[C@H](Cc2ccccc2)NCC=CC[C@H](c2ccc(Cl)cc2)N1Cc1ccccc1 | 27.4* | nt | -4.8 | 1.8 | 1.9 | -51.3
O=C(COC(=O)CCNS(=O)(=O)c1ccc(Cl)cc1)NCc1ccco1 | 14.1 | 27.3* | 2.9 | 1.6 | 2.3 | 1.3
N#CC1(NC(=O)COC(=O)c2cc(O)c3ccccc3c2O)CCCCC1 | 15.7 | 13.3 | 21.0 | 49.8* | nt | 16.4
COc1ccc(Cn2ccc3ccc(-c4ccc5ccn(C(=O)c6ccccc6C)c5c4)cc32)cc1 | nt | nt | nt | nt | -0.9 | nt
COc1ccccc1CNC(=O)COC(=O)c1ccc(C)c(S(=O)(=O)N2CCCCC2)c1 | 5.0 | 26.9* | 42.1* | 9.9 | 0.8 | -8.8
COc1ccc(CN2C(=O)c3ccccc3C2C(=O)NC2CCC(C)CC2)c(OC)c1 (stereo not drawn) | 25.7* | 10.7 | 1.2 | 10.6 | -9.2 | -2.6
COc1ccc2oc(C(=O)Nc3ccc(N4CCOCC4)cc3)c(C)c2c1 | 3.4 | 52.3* | 12.6 | 4.4 | 6.9 | -9.8
N#Cc1ccccc1NCCCN1CCC(C(O)(c2ccccc2)c2ccccc2)CC1 | nt | nt | nt | nt | -1.5 | nt
